According to ChEMBL document CHEMBL3244011, “(Aryloxy)[p-(aryloxy)phenyl]- and (aryloxy)[p-(arylthio)phenyl]acetic acids and esters as hypolipidemic agents” (1979):

test system: Rattus norvegicus; test: Hypolipidemic activity in COBBS-CD rat assessed as reduction in serum sterol level at 0.01% administered with chow diet after 5 days relative to control; type: functional; design: scale not given: the % may be the effect or the level left
Method in brief: (§1)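 Male COBBS-CD rats, four per treated group and eight per control group. The compound was mixed into ground rat chow at 0.1, 0.03 or 0.01% w/w (about 100, 30 and 10 mg/kg). Control chow received only the mixing solvent (methanol-chloroform 1:3 v/v). Food and water were ad libitum for 5 days, then rats were decapitated and blood collected. Serum sterols were measured by an automated method and expressed relative to controls; ± values are SD.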

SMILES	Activity [%]
COC(=O)C(Oc1cccc(C(C)(C)C)c1)c1ccc(Oc2ccc(Cl)cc2)cc1 (centres undefined)	23
COC(=O)C(Oc1ccccc1)c1ccc(Oc2ccc(Cl)cc2)cc1 (centres undefined)	18
COC(=O)C(Oc1ccc(Cl)cc1)c1ccc(Sc2ccc(Cl)cc2)cc1 (centres undefined)	17
COC(=O)C(Oc1ccc(NC(C)=O)cc1)c1ccc(Oc2ccc(Cl)cc2)cc1 (centres undefined)	-4
O=C(OCC(O)CO)C(Oc1ccc(Cl)cc1)c1ccc(Oc2ccc(Cl)cc2)cc1 (centres undefined)	13
COC(=O)C(Oc1ccc(C2CCCCC2)cc1)c1ccc(Sc2ccc(Cl)cc2)cc1 (centres undefined)	14
COC(=O)C(Oc1ccc(Cl)cc1)c1ccc(Oc2ccccc2)cc1 (centres undefined)	19
COC(=O)C(Oc1ccc(C2CCCCC2)cc1)c1ccc(Oc2ccc(Cl)cc2)cc1 (centres undefined)	20
COC(=O)C(Oc1ccc2c(c1)CCCC2)c1ccc(Oc2ccc(Cl)cc2)cc1 (centres undefined)	24

test system: Rattus norvegicus; test: Hypolipidemic activity in COBBS-CD rat assessed as reduction in serum sterol level at 0.1% administered with chow diet after 5 days relative to control; type: functional; design: scale not given: the % may be the effect or the level left; method in brief: as §1

SMILES	Activity [%]
COC(=O)C(Oc1cccc(C(C)(C)C)c1)c1ccc(Oc2ccc(Cl)cc2)cc1 (centres undefined)	41
COC(=O)C(Oc1ccccc1)c1ccc(Oc2ccc(Cl)cc2)cc1 (centres undefined)	31
COC(=O)C(Oc1ccc(Cl)cc1)c1ccc(Sc2ccc(Cl)cc2)cc1 (centres undefined)	25
COC(=O)C(Oc1ccc(NC(C)=O)cc1)c1ccc(Oc2ccc(Cl)cc2)cc1 (centres undefined)	-3
O=C(OCC(O)CO)C(Oc1ccc(Cl)cc1)c1ccc(Oc2ccc(Cl)cc2)cc1 (centres undefined)	39
COC(=O)C(Oc1ccc(C2CCCCC2)cc1)c1ccc(Sc2ccc(Cl)cc2)cc1 (centres undefined)	19
COC(=O)C(Oc1ccc(Cl)cc1)c1ccc(Oc2ccccc2)cc1 (centres undefined)	13
COC(=O)C(Oc1ccc(C2CCCCC2)cc1)c1ccc(Oc2ccc(Cl)cc2)cc1 (centres undefined)	51
COC(=O)C(Oc1ccc2c(c1)CCCC2)c1ccc(Oc2ccc(Cl)cc2)cc1 (centres undefined)	42

test system: Rattus norvegicus; test: Hypolipidemic activity in COBBS-CD rat assessed as reduction in serum triglyceride level at 0.01% administered with chow diet after 5 days relative to control; type: functional; design: scale not given: the % may be the effect or the level left
Method in brief: (§2)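 The compound was given in ground chow at 0.1, 0.03 or 0.01% w/w (about 100, 30 and 10 mg/kg) to male COBBS-CD rats (n=4; solvent-chow controls n=8) for 5 days ad libitum. Rats were killed by decapitation and blood collected. Serum triglycerides were assayed by an automated method and compared with controls; ± values are SD.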

SMILES	Activity [%]
COC(=O)C(Oc1cccc(C(C)(C)C)c1)c1ccc(Oc2ccc(Cl)cc2)cc1 (centres undefined)	41
COC(=O)C(Oc1ccccc1)c1ccc(Oc2ccc(Cl)cc2)cc1 (centres undefined)	77
COC(=O)C(Oc1ccc(Cl)cc1)c1ccc(Sc2ccc(Cl)cc2)cc1 (centres undefined)	66
COC(=O)C(Oc1ccc(NC(C)=O)cc1)c1ccc(Oc2ccc(Cl)cc2)cc1 (centres undefined)	-9
O=C(OCC(O)CO)C(Oc1ccc(Cl)cc1)c1ccc(Oc2ccc(Cl)cc2)cc1 (centres undefined)	24
COC(=O)C(Oc1ccc(C2CCCCC2)cc1)c1ccc(Sc2ccc(Cl)cc2)cc1 (centres undefined)	33
COC(=O)C(Oc1ccc(Cl)cc1)c1ccc(Oc2ccccc2)cc1 (centres undefined)	62
COC(=O)C(Oc1ccc(C2CCCCC2)cc1)c1ccc(Oc2ccc(Cl)cc2)cc1 (centres undefined)	37
COC(=O)C(Oc1ccc2c(c1)CCCC2)c1ccc(Oc2ccc(Cl)cc2)cc1 (centres undefined)	8

test system: Rattus norvegicus; test: Hypolipidemic activity in COBBS-CD rat assessed as reduction in serum triglyceride level at 0.1% administered with chow diet after 5 days relative to control; type: functional; design: scale not given: the % may be the effect or the level left; method in brief: as §2

SMILES	Activity [%]
COC(=O)C(Oc1cccc(C(C)(C)C)c1)c1ccc(Oc2ccc(Cl)cc2)cc1 (centres undefined)	63
COC(=O)C(Oc1ccccc1)c1ccc(Oc2ccc(Cl)cc2)cc1 (centres undefined)	68
COC(=O)C(Oc1ccc(Cl)cc1)c1ccc(Sc2ccc(Cl)cc2)cc1 (centres undefined)	64
COC(=O)C(Oc1ccc(NC(C)=O)cc1)c1ccc(Oc2ccc(Cl)cc2)cc1 (centres undefined)	13
O=C(OCC(O)CO)C(Oc1ccc(Cl)cc1)c1ccc(Oc2ccc(Cl)cc2)cc1 (centres undefined)	63
COC(=O)C(Oc1ccc(C2CCCCC2)cc1)c1ccc(Sc2ccc(Cl)cc2)cc1 (centres undefined)	45
COC(=O)C(Oc1ccc(Cl)cc1)c1ccc(Oc2ccccc2)cc1 (centres undefined)	58
COC(=O)C(Oc1ccc(C2CCCCC2)cc1)c1ccc(Oc2ccc(Cl)cc2)cc1 (centres undefined)	66
COC(=O)C(Oc1ccc2c(c1)CCCC2)c1ccc(Oc2ccc(Cl)cc2)cc1 (centres undefined)	47

test system: Rattus norvegicus; test: Hypolipidemic activity in COBBS-CD rat assessed as reduction in serum triglyceride level at 0.03% administered with chow diet after 5 days relative to control; type: functional; design: scale not given: the % may be the effect or the level left; method in brief: as §2

SMILES	Activity [%]
COC(=O)C(Oc1cccc(C(C)(C)C)c1)c1ccc(Oc2ccc(Cl)cc2)cc1 (centres undefined)	49
COC(=O)C(Oc1ccccc1)c1ccc(Oc2ccc(Cl)cc2)cc1 (centres undefined)	67
COC(=O)C(Oc1ccc(Cl)cc1)c1ccc(Sc2ccc(Cl)cc2)cc1 (centres undefined)	62
COC(=O)C(Oc1ccc(NC(C)=O)cc1)c1ccc(Oc2ccc(Cl)cc2)cc1 (centres undefined)	-20
O=C(OCC(O)CO)C(Oc1ccc(Cl)cc1)c1ccc(Oc2ccc(Cl)cc2)cc1 (centres undefined)	53
COC(=O)C(Oc1ccc(C2CCCCC2)cc1)c1ccc(Sc2ccc(Cl)cc2)cc1 (centres undefined)	44
COC(=O)C(Oc1ccc(Cl)cc1)c1ccc(Oc2ccccc2)cc1 (centres undefined)	56
COC(=O)C(Oc1ccc(C2CCCCC2)cc1)c1ccc(Oc2ccc(Cl)cc2)cc1 (centres undefined)	47
COC(=O)C(Oc1ccc2c(c1)CCCC2)c1ccc(Oc2ccc(Cl)cc2)cc1 (centres undefined)	35

test system: Rattus norvegicus; test: Hypolipidemic activity in COBBS-CD rat assessed as reduction in serum sterol level at 0.03% administered with chow diet after 5 days relative to control; type: functional; design: scale not given: the % may be the effect or the level left; method in brief: as §1

SMILES	Activity [%]
COC(=O)C(Oc1cccc(C(C)(C)C)c1)c1ccc(Oc2ccc(Cl)cc2)cc1 (centres undefined)	20
COC(=O)C(Oc1ccccc1)c1ccc(Oc2ccc(Cl)cc2)cc1 (centres undefined)	18
COC(=O)C(Oc1ccc(Cl)cc1)c1ccc(Sc2ccc(Cl)cc2)cc1 (centres undefined)	25
COC(=O)C(Oc1ccc(NC(C)=O)cc1)c1ccc(Oc2ccc(Cl)cc2)cc1 (centres undefined)	-11
O=C(OCC(O)CO)C(Oc1ccc(Cl)cc1)c1ccc(Oc2ccc(Cl)cc2)cc1 (centres undefined)	27
COC(=O)C(Oc1ccc(C2CCCCC2)cc1)c1ccc(Sc2ccc(Cl)cc2)cc1 (centres undefined)	15
COC(=O)C(Oc1ccc(Cl)cc1)c1ccc(Oc2ccccc2)cc1 (centres undefined)	3
COC(=O)C(Oc1ccc(C2CCCCC2)cc1)c1ccc(Oc2ccc(Cl)cc2)cc1 (centres undefined)	21
COC(=O)C(Oc1ccc2c(c1)CCCC2)c1ccc(Oc2ccc(Cl)cc2)cc1 (centres undefined)	26
